# The list is not random: actives were taken first. Their share in the collection is about 0.74%.
# DDE Tn7 FP inh = DD(E)-Tn7 binding inhibition, primary FP screen. FP displacement of FITC-Tn7 peptide from fibrin DD(E); 0% = median of compound wells per plate. inhibition, % at 8.3 µM. 0.13% of 370,000 active;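 active = inhibition above the mean of compounds falling within the control limits plus 3 SD of them, cut at about 14% in these data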;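 also: 0% = plate median of compound wells and 100% = 10 µM Aha-Tn7 peptide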
#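 Assay system: Human fibrin DD(E) protein | Medium: Tris buffer with calcium and detergent, pH 7.8 | Reagent: 0.1 µM fluorescent Tn7 | Compound dosing: Single point at 8.3 µM | Times: 10 min preincubation, 3 h with tracer, room temperature | Detection: Fluorescence polarization of the labelled Tn7 tracer | Controls: Aha-Tn7 high control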
# ARFGAP1 inh = inhibitors of rat ARFGAP1; Q62848; Arfgap1-stimulated ARF1 GTP hydrolysis, GDP FP detection; inhibition, % at 16.5 µM; 0.26% of 360,000 active; AID 651572;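 active = inhibition above a per-plate limit, mean inhibition of low control wells plus 3 SD, cut at about 25% in these data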;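 also: 0% = DMSO wells with enzyme and 100% = wells lacking Arfgap1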
# Target sequence (Q62848 1-136 limits assumed): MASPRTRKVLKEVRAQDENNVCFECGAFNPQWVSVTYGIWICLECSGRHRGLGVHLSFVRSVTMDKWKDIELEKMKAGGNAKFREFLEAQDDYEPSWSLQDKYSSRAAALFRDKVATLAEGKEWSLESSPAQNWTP
#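 System: truncated rat Arfgap1 GAP domain / Medium: HEPES-based buffer, pH 7.5 / Also added: N-terminally truncated human ARF1-GTP substrate / Incubation: enzyme reaction 120 min at 25 °C after 20 min preincubation / Measured by: FP of antibody-bound GDP Alexa 633 tracer, ex 620/em 688 nm / Replicates: singlicate, each compound tested once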
# ASAP1 GAP inh = blocks human ASAP1-stimulated Arf1 GTP hydrolysis; Q9ULH1; GDP FP detection; inhibition, % at 16.5 µM; 0.19% of 360,000 active; in the data active = inhibition above about 25%;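 also: 0% = vehicle with enzyme and substrate and 100% = no enzyme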
# Target sequence (Q9ULH1 325-724 limits assumed): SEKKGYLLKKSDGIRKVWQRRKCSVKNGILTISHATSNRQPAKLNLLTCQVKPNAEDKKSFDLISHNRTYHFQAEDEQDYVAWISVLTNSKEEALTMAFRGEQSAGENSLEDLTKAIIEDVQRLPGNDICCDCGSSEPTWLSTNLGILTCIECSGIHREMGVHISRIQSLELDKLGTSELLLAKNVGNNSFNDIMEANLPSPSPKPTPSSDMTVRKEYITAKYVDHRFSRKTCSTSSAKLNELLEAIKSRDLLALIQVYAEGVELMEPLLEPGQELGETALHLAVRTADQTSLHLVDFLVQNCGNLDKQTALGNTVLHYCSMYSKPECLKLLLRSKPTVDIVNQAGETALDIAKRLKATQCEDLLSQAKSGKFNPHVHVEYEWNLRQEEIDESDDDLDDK
# Tn6 DDE FP = inhibitors of Tn6 peptide binding to human fibrin DD(E); P02675; Fibrin DD(E) TRITC-Tn6 fluorescence polarization displacement; inhibition, % at 8.3 µM; 0.21% of 370,000 active; AID 720509;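 active = inhibition above a per-campaign cutoff: mean of compounds within control limits plus 3 SD, cut at about 15% in these data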;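 also: 0% = median of all compound wells on the plate and 100% = blocking peptide control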
# Tn6 DDE ctr = counter-screen hit for Tn6 peptide-fibrin DD(E) binding disruption; shares compounds with Tn6 DDE FP; TRITC-Tn6 fluorescence polarization displacement; 0% = median of compound wells, not DMSO; inhibition, % at 8.3 µM; 2% of 680 active;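 active = inhibition above the mean of test compounds lying between the control limits plus 3 SD of those, cut at about 14% in these data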;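 also: 0% = median of compound wells and 100% = wells with Aha-Tn7 blocking peptide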
# Tn6 DDE conf = confirmation of inhibitors of Tn6 binding to human fibrin DD(E); shares compounds with Tn6 DDE FP; FP displacement of TRITC-Tn6 peptide from DD(E); 0% = per-plate median of test wells; 10% of 680 active; inhibition, % at 8.3 µM;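 active = inhibition above the mean of compounds lying within the control limits plus 3 SD, cut at about 16% in these data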;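 also: 100% = high control wells holding a competing inhibitor peptide at 10 µM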
# An asterisk follows results filed as active; . = not tested or not shown.
SMILES,DDE Tn7 FP inh,ARFGAP1 inh,ASAP1 GAP inh,Tn6 DDE FP,Tn6 DDE ctr,Tn6 DDE conf
CCOC(=O)NC(=O)CSc1nc(C)cc(C(F)(F)F)c1C#N,9,-6,-11,15*,5,1
COc1ccc(S(=O)(=O)N2CCN(C(=S)NCCc3ccccc3)CC2)cc1,-4,9,13,8,.,.
Cc1ccc(Cl)cc1NC(=O)COC(=O)Cn1cnc2c1c(=O)n(C)c(=O)n2C,1,3,-3,17*,10,5
CC(=O)c1cccc(Nc2cc(C)nc3ccc(C)cc23)c1,0,-6,-4,-3,.,.
O=C(O)c1cc(=O)c2c(Cl)cc(Cl)cc2[nH]1,-8,6,-8,-3,.,.
CC(=O)c1ccc(NC(=S)NCCc2ccc(S(N)(=O)=O)cc2)cc1,4,-13,-10,15*,-8,-12
CCOc1ccc(NC(=O)CN2CCN(CC(=O)Nc3cccc(F)c3)CC2)cc1,-2,2,2,-3,.,.
O=C(CCc1ccc(O)cc1)c1c(O)cc(O)cc1O,-10,16,18,-7,.,.
Cc1cc2ccccc2n1CCNC(=O)c1ccc(Br)o1,-4,-3,11,17*,-3,12
CC1CCC/C(=C\Nc2ccc(O)cc2)C1=O (centres undefined),4,-3,3,17*,-7,-10
COC(=O)C1=C(C)N(Cc2ccc(C(F)(F)F)cc2)C(=NCc2ccc(OC)cc2)NC1c1ccccc1 (centres undefined),5,3,6,6,.,.
CCCC(=O)Nc1cc(OC)c(NC(=S)Nc2cccc(C)c2)cc1OC,-3,-1,-5,26*,-3,-18
CCC(C)[C@H](NC(=O)NCc1ccc(Cl)cc1)C(=O)OC (some centres undefined),4,-8,-4,17*,-3,-8
NS(=O)(=O)c1ccc(NS(=O)(=O)c2ccc(NC(=O)c3ccc(-c4ccccc4)cc3)cc2)cc1,5,-8,1,32*,0,17*
Nc1ccc2nc(-c3cccnc3)[nH]c2c1,0,-14,12,3,.,.
CCOC(=O)c1ccc(NC(=O)CSc2nnc(-c3cc(-c4ccccc4)n[nH]3)n2N)cc1,-1,.,.,3,.,.
COc1cccc(N(C(=O)Cn2nnc(-c3cccs3)n2)C(C(=O)NC2CCCCC2)c2ccncc2)c1 (centres undefined),8,0,4,0,.,.
COc1cccc(OCC(=O)Nc2ccncc2)c1,-2,11,0,-1,.,.
Cc1cc(C(=O)COc2cccc3cccnc23)c(C)n1C,5,-3,-2,30*,10,6
Cc1ccc(NC(=O)COC(=O)c2ccc3c(c2)OCCO3)cc1S(=O)(=O)N1CCOCC1,-7,-7,8,1,.,.
CC(=O)Oc1cccc2c1C(=O)c1c(OC(C)=O)cc(C(=O)O)cc1C2=O,8,-7,-4,16*,5,2
Cc1ccc(CSc2ncn(-c3ccccc3)n2)cc1,1,8,-3,16*,4,-2
Cc1cc(=O)n(-c2ccc(O)cc2)[nH]1,6,-8,0,0,.,.
Cc1ccc(-n2c(SCC(=O)Nc3ccc(OCc4ccccc4)cc3)nnc2-c2ccccc2)cc1,1,.,.,-3,.,.
CCOc1cc(CNCCCN2CCOCC2)ccc1OCC(=O)Nc1cccc2ccccc12,10,-7,-4,18*,-4,-5
SMILES,DDE Tn7 FP inh,ARFGAP1 inh,ASAP1 GAP inh,Tn6 DDE FP,Tn6 DDE ctr,Tn6 DDE conf
O=C(Nc1ccncc1)c1cc(C2CCCCN2C(=O)CCc2ccccc2)on1 (centres undefined),-3,1,6,15*,4,-1
[O-][n+]1ccccc1C(O)CSc1ccccc1 (centres undefined),1,-3,14,-7,.,.
C=CCCC1CN(Cc2ccc(OC)cc2)S(=O)(=O)c2c(Oc3ccc(C)cc3)cccc2O1 (centres undefined),4,5,7,-3,.,.
Cn1c(N)c(C(=O)COC(=O)Cc2ccc(Br)cc2)c(=O)n(C)c1=O,-5,1,-10,-6,.,.
COC(=O)c1ccc2c(c1)C(C)(C)C(/C=C/c1ccc(OC)c(OC)c1OC)=[N+]2C,-29,7,-5,129*,-11,-17
COc1cc(C(=O)NCC(=O)N/N=C/c2ccco2)cc(OC)c1OC,6,15,-2,27*,-6,-13
COC(=O)[C@]12C=CCN1[C@@H](c1ccc(Cl)cc1)c1c(c3ccccc3n1S(=O)(=O)c1ccc(C)cc1)C2,-7,.,.,28*,2,3
N#Cc1c(NC(=O)Cn2nc(C(F)(F)F)c3c2CCCC3)sc2c1CCC2,-5,-4,-1,2,.,.
Cc1nn(-c2ccccc2)c2c1C(c1ccc([N+](=O)[O-])cc1)C(C#N)=C(N)O2 (centres undefined),4,-8,-7,16*,0,-2
O=C(Cn1cc([N+](=O)[O-])cn1)N1CCc2ccccc2C1,6,-4,-17,15*,-7,-10
O=C(Cc1cccc2ccccc12)NC(NC(=S)Nc1ccccc1Cl)C(Cl)(Cl)Cl (centres undefined),2,4,7,25*,0,-2
COC(=O)c1cc2c(c3c4cc(C)ccc4n(S(=O)(=O)c4cccc(C)c4)c13)C(=O)N(C)C2,2,9,-2,-5,.,.
CCCS(=O)(=O)N1CCN(C(=O)c2ccc(-c3ccccc3)cc2)CC1,11,-5,-1,15*,-4,-7
COc1ccccc1C(=O)NC(=O)COC(=O)c1ccc(NC(=O)CC#N)cc1,2,-2,-2,18*,3,-1
Cn1c(Cc2cccs2)nnc1SCC(=O)Nc1ccc2c(c1)OCCO2,-4,.,.,-1,.,.
N#CCCCSc1nnc(Cc2ccc3c(c2)OCO3)o1,-5,6,3,18*,4,-5
Cc1cn([C@H]2C[C@H](O)[C@@H](/C=C/C(=O)NCCC(C)C)O2)c(=O)[nH]c1=O,-7,-2,-11,15*,-9,-11
COc1cc(OC)c2c(=O)c3c(C(=O)O)c(O)ccc3oc2c1,-3,-6,-9,-1,.,.
C[C@H](CO)N1C[C@H](C)[C@@H](CN(C)S(=O)(=O)c2ccccc2)Oc2c(NC(=O)Nc3ccc(C(F)(F)F)cc3)cccc2C1=O,2,0,-4,-8,.,.
CC(=O)c1ccc(NC(=O)C2CC(=O)N(Cc3ccccc3)C2)cc1 (centres undefined),6,-5,2,16*,-2,-3
O=c1oc2ccccc2cc1C1=Nn2c(nnc2-c2cccnc2)SC1,-1,11,-11,15*,9,3

# Screens from PubChem.
